# Reference: ChEMBL document CHEMBL5038599, “Identification of Thiazoyl Guanidine Derivatives as Novel Antifungal Agents Inhibiting Ergosterol Biosynthesis for Treatment of Invasive Fungal Infections” (J Med Chem, 2021)
# Activity calls are given as the source filed them. The rule behind the calls is not given here.
# Legend:
# [1] = tested on: Aspergillus fumigatus; test: Antifungal activity against Aspergillus fumigatus ATCC 204305 assessed as inhibition of fungal growth […] by broth microdilution method; type: functional
# [2] = tested on: Candida albicans; test: Antifungal activity against Candida albicans ATCC 90028 assessed as inhibition of fungal growth incubated for 24 hrs by broth microdilution method; type: functional
# Outline: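 Yeast cells were adjusted to about 2 × 10³ CFU/mL and broth microdilution was run for 24 h at 35 °C. Medium was YNB with 2% glucose and complete amino-acid mix, buffered to pH 7.0 with 50 mM MOPS. MIC was the lowest concentration giving >50% growth reduction versus untreated control, read by optical density at 600 nm.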
# [3] = Volume of distribution at steady state in Sprague-Dawley rat at 0.5 mg/kg, iv measured upto 1440 mins by LC/MS/MS analysis; type: ADME, organism-based; conditions: in vivo, read-out: Vdss
# [4] = Metabolic stability in human liver microsomes assessed as parent compound remaining at 0.5 uM incubated for 30 mins by LC/MS/MS analysis; type: ADME, Microsome; conditions: read-out: Stability
# Outline: (§1)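 Compound at 0.5 μM was incubated with liver microsomes at 0.5 mg protein/mL at 37 °C. Buffer was 50 mM Tris-HCl pH 7.4 with 150 mM KCl, 10 mM MgCl2 and 1 mM NADPH. Reactions were stopped at 0 and 30 min with MeCN/MeOH 1:1. Percent remaining was taken from LC/MS/MS peak area ratio, in duplicate.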
# [5] = Unbound fraction in Sprague-Dawley rat at 0.5 mg/kg, iv measured upto 1440 mins by LC/MS/MS analysis; type: ADME, organism-based; conditions: in vivo
# [6] = Metabolic stability in rat liver microsomes assessed as parent compound remaining at 0.5 uM incubated for 30 mins by LC/MS/MS analysis; type: ADME, Microsome; conditions: read-out: Stability; outline: as §1
# [7] = Clearance in Sprague-Dawley rat at 0.5 mg/kg, iv measured upto 1440 mins by LC/MS/MS analysis; type: ADME, organism-based; conditions: in vivo
# [8] = tested on: Aspergillus fumigatus; test: Antifungal activity against Aspergillus fumigatus ATCC 204305 assessed as inhibition of fungal growth incubated for 48 hrs in presence of 50% heat-inactivated bovine serum by broth microdilution method; type: functional; conditions: ATCC 204305, 48 h, in the assay text read “incubated for 48 hrs” for “incubated for 24 hrs”
# Outline: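 Broth microdilution per CLSI M38-A2 with modifications. Conidia at about 1 × 10⁴ CFU/mL were grown for 48 h at 35 °C in YNB with 2% glucose and complete amino-acid mix, buffered to pH 7.0 with 50 mM MOPS. Medium was with or without 50% heat-inactivated bovine serum. MIC was the lowest concentration giving no visible growth.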
# [9] = tested on: Aspergillus fumigatus; test: Antifungal activity against Aspergillus fumigatus ATCC 204305 assessed as inhibition of fungal growth incubated for 48 hrs by broth microdilution method; conditions: ATCC 204305, 48 h
# [10] = tested on: Aspergillus fumigatus; test: Antifungal activity against pan-azole resistant Aspergillus fumigatus SR47013 harbouring Cyp51A Y121F mutant assessed as inhibition of fungal growth incubated for 48 hrs by broth microdilution method; conditions: SR47013, 48 h
# [11] = tested on: Mus musculus; test: In vivo antifungal activity against Aspergillus fumigatus infected in ICR mouse assessed as reduction in serum-galactomannan at 30 mg/kg, iv administered at 2 to 50 hrs post-inoculation and measured after 60 hrs by GM analysis; type: functional, organism-based
# Outline: (§2)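 Male ICR mice (5 weeks) were immunosuppressed with intraperitoneal cyclophosphamide, 150 mg/kg on day −4 and 100 mg/kg on day −1. Mice were infected intravenously with about 1.5 × 10⁵ conidia in saline. Tail-vein dosing was at 2, 16, 21, 26, 40, 45 and 50 h, in 5% DMSO/5% Cremophor EL/4% glucose or 5% glucose. Samples were taken at 60 h, five mice per group, and analysed by Dunnett's test against untreated controls.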
# [12] = tested on: Mus musculus; test: In vivo antifungal activity against Aspergillus fumigatus infected in ICR mouse assessed as log reduction in fungal burden with 18S rRNA in kidney at 30 mg/kg, iv administered at 2 to 50 hrs post-inoculation and measured after 60 hrs by RT-qPCR analysis; type: functional; outline: as §2
Compound,MIC50 [1] [mg/L],MIC50 [2] [mg/L],"remaining at 0.5 h, 0.5 µM [4] [%]","remaining at 0.5 h, 0.5 µM [6] [%]",MIC [9] [mg/L],also measured
Cc1ccc(Oc2ccccc2-c2cnc(N=C3NCCCN3)s2)c(C)c1,> 16,> 16,–,–,–,–
C[C@@H](c1nc(-c2ccc(C#N)cc2)cs1)[C@](O)(Cn1cncn1)c1cc(F)ccc1F [ISAVUCONAZOLE],–,–,–,–,0.25,MIC50 [10]: > 16 mg/L
Cc1ccc(Oc2ccccc2-c2csc(N)n2)c(C)c1,> 16,4,–,–,–,–
CNC(=Nc1nc(-c2ccccc2Oc2ccc(C)cc2C)cs1)NC,> 16,> 16,–,–,–,–
Oc1ccc(-c2nc(-c3csc(N=C4NCCCN4)n3)cs2)cc1,–,–,86,53,2,MIC50 [8]: > 16 mg/L
c1ccc(-c2cccc(-c3csc(N=C4NCCCN4)n3)c2)cc1,1,< 0.063,–,–,–,–
c1ccc(-n2ccc(-c3csc(N=C4NCCCN4)n3)n2)cc1,> 16,0.5,38,1.6,–,–
c1ccc(-c2cc(-c3csc(N=C4NCCCN4)n3)cs2)cc1,4,0.063,70,30,–,–
CC[C@@H]([C@H](C)O)n1ncn(-c2ccc(N3CCN(c4ccc(OC[C@@H]5CO[C@@](Cn6cncn6)(c6ccc(F)cc6F)C5)cc4)CC3)cc2)c1=O [POSACONAZOLE],–,–,–,–,0.063,MIC50 [10]: 4 mg/L
Cc1ccc(Oc2ccccc2-c2csc(N=C3NCCCN3)n2)c(C)c1 [ABAFUNGIN],2,< 0.063,64,0.2,–,Vd [3]: 4.92 L/kg; Activity [11]: inactive; MIC50 [10]: 2 mg/L; fraction unbound at 24 h [5]: < 0.001; Activity [12]: inactive; clearance [7]: 3.08 L/h/kg

# The next lines start with results.
MIC50 [1] [mg/L],MIC50 [2] [mg/L],"remaining at 0.5 h, 0.5 µM [4] [%]","remaining at 0.5 h, 0.5 µM [6] [%]",MIC [9] [mg/L],Compound,also measured
> 16,8,–,–,–,Cc1ccc(Oc2ccccc2-c2csc(/N=C3\NCCCN3C)n2)c(C)c1,–
> 16,> 16,–,–,–,Cc1ccc(Oc2ccccc2-c2csc(Nc3ncccn3)n2)c(C)c1,–
0.5,< 0.063,83,31,–,c1ccc(-c2nc(-c3csc(N=C4NCCCN4)n3)cs2)cc1,Vd [3]: 7.25 L/kg; fraction unbound at 24 h [5]: 0.0104; clearance [7]: 1.99 L/h/kg; MIC50 [8]: 8 mg/L
–,–,77,35,4,Oc1cccc(-c2nc(-c3csc(N=C4NCCCN4)n3)cs2)c1,–
–,–,58,9,0.5,c1cc(-c2nc(-c3csc(N=C4NCCCN4)n3)cs2)ccn1,MIC50 [8]: 4 mg/L
